This series is described as follows: Toxicity liver stage against HepG2, at 10uM. The series is classed as cell-based. Set-up: test concentration 10 uM, cell line HepG2-A16-CD81EGFP. Conditions: human, HepG2-A16-CD81EGFP cells; read-out: INHIBITION
The method in brief: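 Uninfected HepG2-A16-CD81EGFP cells, 3 × 10^3 per well, 1536-well, plated on prespotted compound at 10 μM final, parasite-free screening media added to match infected plates; puromycin 10 μM positive, DMSO 0.5% negative; run in parallel with 48 h PbLuc assay at 37 °C, 5% CO2; viability by CellTiter-Glo luminescence, normalized to controls.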

As for `O=C(NCC1(c2ccc(F)cc2)CC1)N1CCC2(CCOC2)C1` (configuration not stated), the cytotoxicity at 10 µM is -6.72%.

`CN(CC(=O)N1CCCC1)C(=O)c1ccccc1Nc1ccccc1`: the cytotoxicity at 10 µM amounted to 11.3%.

In the case of `c1ccc(-c2ncc(CN3CCCCC3CCn3cccn3)cn2)nc1` (configuration not stated), the cytotoxicity at 10 µM is -3.34%.

Regarding `O=S(=O)(c1cccs1)N1CC[C@H](O)[C@@H]1Cc1ccncc1`, the cytotoxicity at 10 µM was determined as 3.19%.

`CCCn1c(C)c(CC(=O)N[C@H](C)C(=O)OC)c2c1CC(C)(C)CC2=O`: the cytotoxicity at 10 µM is -2.06%.

On to `O=C(NC1CC1)C1CN(C(=O)c2cnccn2)C1`, for which the cytotoxicity at 10 µM was -10.2%.

Take `CN(Cc1ccccc1F)C(C(N)=O)c1ccccc1` (configuration not stated): the cytotoxicity at 10 µM was -2.09%.

In the case of `Cc1ncncc1C(=O)NCCN1CCC(C)CC1`, the cytotoxicity at 10 µM was -8.76%.

With `O=C(Nc1ccccc1)c1nn(C2CCS(=O)(=O)C2)c2c1CCCC2` (configuration not stated), the cytotoxicity at 10 µM was -9.75%.

Take `Fc1cccc2c1CCC2NCc1cnc(N2CCOCC2)nc1` (configuration not stated): the cytotoxicity at 10 µM is 5.42%.

As to `Cc1cc(N2CCC(C(=O)NC3CC3)CC2)nc(-c2ccncc2)n1`, the cytotoxicity at 10 µM was -17%.

Consider `CC1CN(C)c2ccccc2CN1C(=O)NCc1ccon1` (configuration not stated), for which the cytotoxicity at 10 µM is 7.36%.

On to `COc1cccc(N2CC3(CCN(c4ccncn4)C3)CC2=O)c1` (configuration not stated), for which the cytotoxicity at 10 µM came out at 8.61%.

As for `CCOc1ccc(N(C)Cc2nc(C)c(C)o2)cc1`, the cytotoxicity at 10 µM was 19.9%.

Consider `Cc1nc2n(n1)CC(NCc1nc(C)c(C)o1)CC2` (configuration not stated), for which the cytotoxicity at 10 µM is -0.925%.

On to `CC(C)c1ncncc1C(=O)N1CCCN(Cc2ccccc2)CC1`, for which the cytotoxicity at 10 µM was -6.9%.

Take `O=C(CSCCN1CCOCC1)N1CCc2ccccc2C1`: the cytotoxicity at 10 µM is -6.58%.

Regarding `CCN(Cc1ccc2c(c1)OCO2)C(=O)c1ccc(=O)n(C)c1`, the cytotoxicity at 10 µM turned out to be 15.9%.

For the compound `Cc1cc(F)ccc1N1CCCC(NC2CCOCC2)C1=O` (configuration not stated), the cytotoxicity at 10 µM was -11.3%.

As for `CN(c1ccc(Cl)c(C(=O)NCCCN2CCOCC2)c1)S(C)(=O)=O`, the cytotoxicity at 10 µM amounted to 1.05%.

For the compound `Cc1cccc(N(CCC(N)=O)C(=O)c2cc(-n3cccn3)ccn2)c1`, the cytotoxicity at 10 µM is -1.5%.

`Cc1ccc(-c2nnc(CN3CC(n4cc(C)cn4)C3)o2)cc1`: the cytotoxicity at 10 µM turned out to be 2.48%.

Consider `O=C1N(c2ccsc2)CCC12CCCN(c1ncc(F)cn1)C2` (configuration not stated), for which the cytotoxicity at 10 µM was -105%.

As to `N#Cc1ccc(CNCC2CCN(CCO)CC2)cc1`, the cytotoxicity at 10 µM is -9.7%.

Take `Cn1cc(Cl)cc1C(=O)N1CCCN(Cc2nccn2C)CC1`: the cytotoxicity at 10 µM was -6.04%.

As for `Cn1ccc2cc(C(=O)NC3CCS(=O)(=O)C3)ccc21` (configuration not stated), the cytotoxicity at 10 µM turned out to be 0.979%.

In the case of `Cc1cnn(-c2ccc(C(=O)N3CCCC(n4ccnc4C)C3)cc2)c1` (configuration not stated), the cytotoxicity at 10 µM is -9.99%.

On to `Cc1nonc1OCCNC(=O)CCCc1ccc(Cl)cc1`, for which the cytotoxicity at 10 µM turned out to be 7.49%.

As to `c1cc(CC2CCCNC2)nc(NCCc2cnccn2)c1` (configuration not stated), the cytotoxicity at 10 µM worked out at 3.64%.

`O=C(c1ncc[nH]1)N1CCC(n2cc(-c3ccccn3)nn2)CC1`: the cytotoxicity at 10 µM worked out at 4.95%.

For `CC(C)n1cc(-n2cc3nc(N4CCOCC4)[nH]cc-3c2=O)cn1`, the cytotoxicity at 10 µM amounted to 4.48%.

Turning to `O=C1[C@@H]2CC[C@@H](CN(S(=O)(=O)c3ccccc3)C2)N1Cc1cscn1`, the cytotoxicity at 10 µM was -6.23%.

Consider `COC(=O)c1ccc(S(=O)(=O)NCC(O)c2sccc2C)cc1` (configuration not stated), for which the cytotoxicity at 10 µM was determined as 2.16%.

For `Cc1csc(N2CCN(CC(=O)Nc3cc(C)nn3C)CC2C)n1` (configuration not stated), the cytotoxicity at 10 µM was -10.2%.

Turning to `CN(C)c1cc(C(=O)Nc2ccccc2C(=O)NC(C)(C)C)ccn1`, the cytotoxicity at 10 µM amounted to 2.46%.

Turning to `COc1ccc(C(=O)N2CCN(C(=O)c3csc(C(C)C)n3)CC2)cc1`, the cytotoxicity at 10 µM was -10.4%.

Turning to `CC(C)C(C)NC(=O)Nc1ccccc1CN1CCOCC1` (configuration not stated), the cytotoxicity at 10 µM amounted to 0.795%.

With `COCCc1ncc(-c2c(C#N)c(N)nc3c2CCc2[nH]ccc2-3)cn1`, the cytotoxicity at 10 µM is -0.508%.

As to `Nc1nonc1C(=O)N1Cc2ccccc2OC2(CCOCC2)C1`, the cytotoxicity at 10 µM is -29.5%.

With `Cc1noc(CN2CCN(C(=O)N(C)C)CC2)n1`, the cytotoxicity at 10 µM was -1.22%.

Consider `CCN(CC)S(=O)(=O)c1ccc(C(=O)NC(C)(C)C)cc1`, for which the cytotoxicity at 10 µM is -6.79%.

Consider `COCC1CN(C(=O)Nc2cc(Cl)ccc2F)CCO1` (configuration not stated), for which the cytotoxicity at 10 µM amounted to 10.7%.

Take `Cc1nc(C(=O)N2CCN(S(C)(=O)=O)CC2)c(-c2ccccc2Cl)s1`: the cytotoxicity at 10 µM came out at 4.37%.

Take `CC(C)Cn1nccc1NC(=O)CN1CCOC(Cn2cccn2)C1` (configuration not stated): the cytotoxicity at 10 µM was -12%.

On to `Cc1ccc(CN2CCC3(CC2)CC(c2cccnc2)C(=O)N3C)o1` (configuration not stated), for which the cytotoxicity at 10 µM is -2.71%.

As for `CC(C)(Oc1ccc(F)cc1)C(=O)NCc1ccco1`, the cytotoxicity at 10 µM was -9.19%.

As for `COC[C@]1(O)CCN(Cc2cnc(N(C)C)nc2)CC1(C)C`, the cytotoxicity at 10 µM was -5.03%.

Regarding `Cc1cc(=O)[nH]c(-n2nc(C)c(CCC(=O)Nc3nc(C)cs3)c2C)n1`, the cytotoxicity at 10 µM came out at 5.61%.

`CCn1cc2c(n1)CN(Cc1ccc(C)o1)CC2COCC1CC1` (configuration not stated): the cytotoxicity at 10 µM was -80.7%.

As for `Cn1ncc2c(=O)[nH]c(CN3CCCc4cc(F)ccc43)nc21`, the cytotoxicity at 10 µM is -8.23%.

Consider `COc1ccc(COCC(O)CNC(=O)c2cc(C)no2)cc1` (configuration not stated), for which the cytotoxicity at 10 µM was 0.742%.

For the compound `CN(Cc1nccs1)c1nccc(N2CCN[C@H]3CS(=O)(=O)C[C@H]32)n1`, the cytotoxicity at 10 µM was -5%.

Regarding `O=C(NCC(Cc1cccc(F)c1)N1CCCC1=O)C1CCCC1` (configuration not stated), the cytotoxicity at 10 µM stood at 1.39%.

Consider `Cn1cc(CN2CCOC(c3cccc(-c4cncnc4)n3)C2)cn1` (configuration not stated), for which the cytotoxicity at 10 µM was determined as 4.74%.

Take `CC(Cn1ccnc1)NC(=O)NCCNC(=O)C(C)C` (configuration not stated): the cytotoxicity at 10 µM is -3.51%.

Turning to `Cc1c(CN2CCCCC2)c(O)n(CCO)c(=O)c1C#N`, the cytotoxicity at 10 µM was -1.64%.

Take `CCN(Cc1ccoc1)C(=O)c1ccc(C)c(S(N)(=O)=O)c1`: the cytotoxicity at 10 µM is -4.63%.

For `CC(=O)N1CCN(C(=O)Nc2ccccc2Cl)[C@H]2CS(=O)(=O)C[C@H]21`, the cytotoxicity at 10 µM is -0.166%.

As for `COCCN1C=NC2(CCC(C(=O)Nc3ccc(C)cc3)CC2)C1=O` (configuration not stated), the cytotoxicity at 10 µM amounted to 15.1%.

Consider `Cn1ccnc1CN(CCO)C(=O)c1cnc2ccccc2c1`, for which the cytotoxicity at 10 µM turned out to be 1.39%.

For `CCC[C@H]1CN(S(=O)(=O)c2ccc(Cl)cc2)C[C@@H]1NC(C)=O`, the cytotoxicity at 10 µM was -12.4%.

For `COc1ccc(S(=O)(=O)NC(=O)COC2CCCCC2)cc1`, the cytotoxicity at 10 µM is -1.64%.

In the case of `CC1(C)CNC(=O)c2nc(-c3ccccc3)[nH]c2C1`, the cytotoxicity at 10 µM was -7.28%.

In the case of `CCC(=O)N1CCC(O)(c2ncc(OC)nc2OC)CC1`, the cytotoxicity at 10 µM was found to be 3.03%.

Regarding `Cc1cnc(N2CCC3(CC2)CC(N(C)Cc2ccncc2)C3)nc1`, the cytotoxicity at 10 µM was 8.73%.

As to `Cc1oncc1C(=O)N1CC2CC1(C(=O)N(C)C)C2`, the cytotoxicity at 10 µM is -0.95%.

Take `Cc1cc(Br)oc1C(=O)N1CCCN(CC(N)=O)CC1`: the cytotoxicity at 10 µM stood at 0.71%.

Turning to `O=C(CCc1ccccc1)C1CCCN(C(=O)c2ncc(F)cc2F)C1` (configuration not stated), the cytotoxicity at 10 µM is -17.4%.

Turning to `CCc1cc(NCc2ccc(-n3cncn3)c(C)c2)n(C)n1`, the cytotoxicity at 10 µM is -52.6%.

For `Cc1nc(C)n(CC2CCCN(c3ncnc4ccsc34)C2)n1` (configuration not stated), the cytotoxicity at 10 µM was 42.4%.

Turning to `CN(C)C(=O)COCC1C[C@@H]2OCCN(Cc3ccco3)[C@H]2C1` (some centres not stated), the cytotoxicity at 10 µM is 11.9%.

Take `CC(C)Oc1ccccc1C1CC(=O)Nc2c1cnn2C` (configuration not stated): the cytotoxicity at 10 µM came out at 2.09%.

Consider `Cn1cc(CN2CCCC23CCN(C(=O)c2ccsc2)CC3)cn1`, for which the cytotoxicity at 10 µM stood at 0.993%.

Regarding `NCC(=O)N1CCCC(c2cncc(Nc3ncccn3)n2)C1` (configuration not stated), the cytotoxicity at 10 µM was determined as 0.848%.

Consider `COc1ccc(CNC(=O)CCN2C[C@@H](C)[C@](O)(C3CC3)C2)cc1`, for which the cytotoxicity at 10 µM was -12.5%.

Turning to `Cc1occc1CNC(=O)N(CCCO)C1CCc2ccccc21` (configuration not stated), the cytotoxicity at 10 µM is -0.842%.

On to `Cc1ncnc2c1CCN(C(=O)c1ccncc1)CC2`, for which the cytotoxicity at 10 µM is 12%.

As for `COCCN(C)C(C)Cc1ccccc1OC` (configuration not stated), the cytotoxicity at 10 µM is -5.34%.

With `CN(C)C(=O)CCC(=O)N1CCC2(CC1)COC2`, the cytotoxicity at 10 µM was determined as 2.05%.

Consider `Cc1cc(N(C)Cc2noc(C)n2)n2nc(C)c(C)c2n1`, for which the cytotoxicity at 10 µM was 14.4%.

With `Cc1ccc(CN2CCC3(C2)C(=O)N(CC(C)C)c2ccccc23)s1` (configuration not stated), the cytotoxicity at 10 µM is -0.324%.

Take `COc1nc(N2CCN(C(C)=O)CC2)ncc1Br`: the cytotoxicity at 10 µM is 0.27%.

Take `COCC(NC(=O)c1cn(-c2cccc(Cl)c2F)nn1)C1CC1` (configuration not stated): the cytotoxicity at 10 µM was found to be 11.1%.

As to `COc1ccc2c(c1)CCCN2C(=O)NC1CCCCNC1=O` (configuration not stated), the cytotoxicity at 10 µM is -139%.

On to `Cc1cc(NC2CCN(c3ccccc3)C2)n2ncnc2n1` (configuration not stated), for which the cytotoxicity at 10 µM was determined as 14.7%.

For the compound `CCN1CC(C(=O)N2CC(Oc3ccccc3F)C2)CC1=O` (configuration not stated), the cytotoxicity at 10 µM is -2.49%.

In the case of `Cc1ccoc1C(=O)NC1CCN(Cc2ccccc2F)CC1`, the cytotoxicity at 10 µM is -14.1%.

Consider `Cc1nc(N2CCN(C)CC2)ncc1C(=O)N1C[C@@H](C)[C@@](C)(O)C1`, for which the cytotoxicity at 10 µM came to 2.32%.

Turning to `OC(CN1CCC(c2ccn[nH]2)CC1)c1ccccc1F` (configuration not stated), the cytotoxicity at 10 µM was -25.5%.

For the compound `Cc1c(O)oc(-c2ccc(Br)cc2)nc1=O`, the cytotoxicity at 10 µM is -1.56%.

Turning to `CC(C)CN(Cc1ccc(-n2cncn2)cc1)Cc1ccccn1`, the cytotoxicity at 10 µM came to 8.57%.

For the compound `Cc1n[nH]c(C2CN(CC(=O)NCCc3ccc(F)cc3)CCO2)n1` (configuration not stated), the cytotoxicity at 10 µM is -8.13%.

Regarding `COCCCN1CCCN(C(C)c2nc(C3CC3)no2)CC1` (configuration not stated), the cytotoxicity at 10 µM was -8.77%.

As to `COc1cc(N2CCCn3cnc(COCCO)c3C2)ncn1`, the cytotoxicity at 10 µM was -3.61%.

Consider `CCc1nc(C2CCCN(C(=O)CN(C)S(C)(=O)=O)C2)no1` (configuration not stated), for which the cytotoxicity at 10 µM was -3.22%.

As to `COCCNC(=O)Cn1ccc2cccc(OC)c21`, the cytotoxicity at 10 µM is -45.8%.

For the compound `O=S(=O)(NCCC(O)c1cccs1)c1ccccc1` (configuration not stated), the cytotoxicity at 10 µM is -3.82%.

The values are drawn from ChEMBL document CHEMBL4513216, “Probing the Open Global Health Chemical Diversity Library for Multistage-Active Starting Points for Next-Generation Antimalarials” (ACS Infect Dis, 2020).
